The values below come from paper PMC3566393 (Biological Trace Element Research, 2012).

One series concerns the target rat TRPV1 (Rattus norvegicus, UniProt O35433). Description: Vanilloid-induced 45Ca2+ uptake in TRPV1/HaCaT cells. The note with it: for Effect on CAPS-induced 45Ca2+ uptake (in words): 2 μM CAPS, up to highest concentration 4 mM. Type of series: cell-based.
For series [1] the following is noted: cited from earlier work.
For series [2] the following is noted: 1:1 complexes; cited from earlier work.
Another series relates to CD1 mice. The series is described as follows: Eye wipe test. The note with it: 100 μM CAPS dropped into the eye with 1 mM CoCl2 or 5 μM CapZ, n = 8. Type of series: in vivo. In outline: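 Defensive eye-wiping movements were then counted. Data were means ± SD from eight independent experiments. Inhibition was tested by paired t test (P < 0.05).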
Series [3] addresses T1, TRPV1 (Rattus norvegicus, UniProt O35433). Description: Cobalt histochemistry on 3T3 cell line expressing TRPV1 ectopically. It counts as cell-based. The conditions noted are these: 10 min, ± S.D.
Series [4] has as its target T1, TRPV1. Description: Cobalt histochemistry on HaCaT cell line expressing TRPV1 ectopically. Type of series: cell-based. The note with it: 20 μM CAPS + 5 mM Co2+; CapZ 300 nM-100 μM, RuRed 500 nM-100 μM.
For the next series, the target named is rat TRPV1 N628W mutant (Rattus norvegicus, UniProt O35433, N628W). Description: CAPS-evoked 45Ca2+ influx in cells expressing the TRPV1 N628W point mutant. Type of series: cell-based. The note with it: read-out: IC50, 45Ca2+ influx, 4 μM CAPS.
Another series addresses wild-type TRPV1 (Rattus norvegicus, UniProt O35433). The series is described as follows: CAPS-evoked 45Ca2+ influx in cells transiently transfected with wild-type TRPV1. It counts as cell-based. The conditions noted are these: read-out: IC50, 45Ca2+ influx, 4 μM CAPS.
For series [5], the system named is TRPV1+ dorsal root ganglion neurons. The series is described as follows: Cobalt histochemistry in primary DRG sensory neuron cultures. The conditions noted are these: 20 μM CAPS, Co2+-uptake medium. Type of series: cell-based, rat.
The target in another series is rat TRPV1 Y627W mutant (Rattus norvegicus, UniProt O35433, Y627W). The series is described as follows: CAPS-evoked 45Ca2+ influx in cells expressing the TRPV1 Y627W point mutant. The note with it: read-out: IC50, 45Ca2+ influx, 4 μM CAPS. It counts as cell-based.
The next series deals with 3T3 cell line. The series is described as follows: Cobalt histochemistry on 3T3 cell line without TRPV1. Type of series: cell-based. The conditions noted are these: 20 μM CAPS + 5 mM Co2+.
In the next series the target is rat TRPV1 E651W mutant (Rattus norvegicus, UniProt O35433, E651W). The series is described as follows: CAPS-evoked 45Ca2+ influx in cells expressing the TRPV1 E651W point mutant. It counts as cell-based. The note with it: read-out: IC50, 45Ca2+ influx, 4 μM CAPS.
Another series addresses rat TRPV1 D646N mutant (Rattus norvegicus, UniProt O35433, D646N). The series is described as follows: CAPS-evoked 45Ca2+ influx in cells expressing the TRPV1 D646N point mutant. Type of series: cell-based. The note with it: read-out: IC50, 45Ca2+ influx, 4 μM CAPS.
For another series, the target named is TRPV1/3T3 cells (Rattus norvegicus, UniProt O35433). The series is described as follows: CAPS-induced TRPV1-mediated 45Ca2+ accumulation with VGCC blocker. Type of series: cell-based. The conditions noted are these: data not shown.

Where two headings read alike, the source gives them in different places.

Chain of rat TRPV1 (O35433 whole entry): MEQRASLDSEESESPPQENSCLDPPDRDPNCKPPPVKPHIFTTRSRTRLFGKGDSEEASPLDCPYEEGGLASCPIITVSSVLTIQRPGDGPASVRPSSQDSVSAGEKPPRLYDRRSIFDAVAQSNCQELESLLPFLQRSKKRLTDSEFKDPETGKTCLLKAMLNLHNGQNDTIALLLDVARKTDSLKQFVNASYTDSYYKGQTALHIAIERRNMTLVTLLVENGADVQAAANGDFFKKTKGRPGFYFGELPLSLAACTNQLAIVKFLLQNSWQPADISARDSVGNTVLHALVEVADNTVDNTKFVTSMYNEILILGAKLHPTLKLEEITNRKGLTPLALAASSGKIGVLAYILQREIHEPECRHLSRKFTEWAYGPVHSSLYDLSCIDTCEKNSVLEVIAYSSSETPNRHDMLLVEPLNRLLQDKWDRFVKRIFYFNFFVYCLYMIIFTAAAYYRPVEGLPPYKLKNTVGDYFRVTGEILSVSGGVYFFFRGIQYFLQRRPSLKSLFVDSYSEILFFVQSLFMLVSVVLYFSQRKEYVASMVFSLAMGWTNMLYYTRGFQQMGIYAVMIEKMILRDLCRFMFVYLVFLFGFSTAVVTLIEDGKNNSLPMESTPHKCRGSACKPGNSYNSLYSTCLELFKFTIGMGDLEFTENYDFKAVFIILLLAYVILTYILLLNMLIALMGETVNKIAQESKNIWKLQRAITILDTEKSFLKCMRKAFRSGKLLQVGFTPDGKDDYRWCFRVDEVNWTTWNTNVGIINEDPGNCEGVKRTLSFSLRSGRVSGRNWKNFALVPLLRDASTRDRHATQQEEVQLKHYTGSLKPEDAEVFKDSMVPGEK
T1 sequence (O35433 whole entry): as above
Chain of rat TRPV1 N628W mutant (O35433 whole entry N628W): as the sequence (O35433 whole entry) above, with N628W counted along it
Chain of rat TRPV1 Y627W mutant (O35433 whole entry Y627W): as the sequence (O35433 whole entry) above, with Y627W counted along it
Chain of rat TRPV1 E651W mutant (O35433 whole entry E651W): as the sequence (O35433 whole entry) above, with E651W counted along it
Chain of wild-type TRPV1 (O35433 whole entry): as the sequence (O35433 whole entry) above
Chain of rat TRPV1 D646N mutant (O35433 whole entry D646N): as the sequence (O35433 whole entry) above, with D646N counted along it
Chain of TRPV1/3T3 cells (O35433 whole entry): as the sequence (O35433 whole entry) above

For the molecule `CN(C)CCC=C1c2ccccc2CCc2ccccc21` [AMI, Amitriptyline, reference compound], the IC50 (in general, the concentration that inhibits the measured activity by half) against rat TRPV1 is 20 µM.
In the case of `COc1cc(CNC(=O)CCCC/C=C/C(C)C)ccc1O` [CAPS, capsaicin, reference compound], the “Concentration causing full activation (EC100) of TRPV1” value on rat TRPV1 (pH 7.5, 45Ca2+ uptake assay) is recorded as “Approximately 1 μM”.
For the molecule `[Ca+2]` [Ca^2+], the Ionic radius in series [1] is 100 picometres. The “Stability constant of the complex formed between M2+ and tryptophan” value (“Stability constant” for short) in series [2] is recorded as 2.55 ± 0.08.
Regarding `Oc1cc2c(cc1O)CN(C(=S)NCCc1ccc(Cl)cc1)CCC2` [CapZ, capsazepine, reference compound], the “Effect on vanilloid-evoked eye wiping movements” value with CD1 mice is “Inhibition”. Further, the “Mean gray value (intracellular CoS)” value on TRPV1 [3] (CAPS + Co2+ + CapZ (5 μM CapZ), n = 100) stood at 76.92 ± 22.21. Further, on TRPV1 [4], the “Effect on CAPS-induced cellular Co2+ accumulation” value is given as “inhibited the cellular entry of Co^2+ in a dose-dependent manner”.
For the molecule `[Co+2]` [Co^2+], the IC50 on rat TRPV1 N628W mutant came to 16.4 µM; at wild-type TRPV1 it was 18.3 µM; at rat TRPV1 Y627W mutant, 18.6 µM; on rat TRPV1 E651W mutant it was 15.3 µM; at rat TRPV1 D646N mutant it was 25.7 µM; at rat TRPV1 (read-out: IC50 of Co2+, in the presence of 0 μM cold Ca2+), 7.94 µM. Further, the IC50 on rat TRPV1 (read-out: IC50 of Co2+, in the presence of 0.0625 μM CAPS) amounted to 94.8 µM; on rat TRPV1 (read-out: IC50 of Co2+, in the presence of 0.125 μM CAPS), 58 µM; on rat TRPV1 (read-out: IC50 of Co2+, in the presence of 0.25 μM CAPS), 73.2 µM; on rat TRPV1 (read-out: IC50 of Co2+, in the presence of 0.5 μM CAPS), 32.6 µM; at rat TRPV1 (read-out: IC50 of Co2+, in the presence of 1 μM CAPS), 19.2 µM; on rat TRPV1 (read-out: IC50 of Co2+, in the presence of 2 μM CAPS), 22.6 µM. Also, the half-inhibitory concentration (IC50) on rat TRPV1 (read-out: IC50 of Co2+, in the presence of 4 μM CAPS) stood at 15.6 µM; on rat TRPV1 (read-out: IC50 of Co2+, in the presence of 15.625 μM cold Ca2+) it was 51.2 µM; at rat TRPV1 (read-out: IC50 of Co2+, in the presence of 31.25 μM cold Ca2+), 72.7 µM; on rat TRPV1 (read-out: IC50 of Co2+, in the presence of 62.5 μM cold Ca2+) it was 79.1 µM; at rat TRPV1 (read-out: IC50 of Co2+, in the presence of 125 μM cold Ca2+) it was 189 µM. In the series with CD1 mice, the “Effect on vanilloid-evoked eye wiping movements” value is given as “decreased the frequency of vanilloid-evoked defending movements”. In addition, on TRPV1 [3] (CAPS + Co2+ (20 μM CAPS + 5 mM Co2+), n = 111), the “Mean gray value (intracellular CoS)” value is 124.4 ± 21.51. Besides, the “CAPS-induced Co2+ accumulation in sensory neurons” value in series [5] is recorded as “enters into the cytosol of specific PNS sensory neurons”. Further, the “Co2+ staining in the absence of TRPV1” value with 3T3 cell line was “No substantial staining”. Further, the Ionic radius in series [1] is on record as 65 picometres. Moreover, the “Stability constant” value in series [2] was 4.34 ± 0.07.
With `[Cu+2]` [Cu^2+], in series [1], the Ionic radius is given as 73 picometres. For the same molecule, the “Stability constant” value in [2] is 8.05 ± 0.05.
For the molecule `[La+3]` [La^3+], the “Effect on CAPS-induced 45Ca2+ uptake (in words)” value (“Effect … (in words)” for short) on rat TRPV1 (TRPV1/HaCaT cells) is “little or no effect”.
On to `[Mg+2]` [Mg^2+], for which the Ionic radius in series [1] was 72 picometres. For the same molecule, the “Effect … (in words)” value on rat TRPV1 (TRPV1/HaCaT cells) is “little or no effect”. In addition, the “Stability constant” value in series [2] is on record as 2.84 ± 0.08.
For the molecule `[Mn+2]` [Mn^2+], the Ionic radius in [1] is given as 67 picometres. Besides, on rat TRPV1 (TRPV1/HaCaT cells), the “Effect … (in words)” value is recorded as “little or no effect”. Besides, the “Stability constant” value in series [2] is reported as 3.34 ± 0.05.
Consider `[Ni+2]` [Ni^2+], for which the Ionic radius in series [1] is listed as 69 picometres. Also, in series [2], the “Stability constant” value is 5.31 ± 0.06.
As for `N.N.N.N.N.N.N.N.N.N.N.N.N.N.[Cl-].[Cl-].[Cl-].[Cl-].[Cl-].[Cl-].[O-2].[O-2].[Ru+3].[Ru+3].[Ru+4]` [RuRed, Ruthenium Red, reference compound], the IC50 came to 1.33 µM at rat TRPV1 N628W mutant; 0.87 µM at wild-type TRPV1; 0.26 µM at rat TRPV1 Y627W mutant; 0.94 µM at rat TRPV1 E651W mutant; 12.8 µM at rat TRPV1 D646N mutant. Besides, at TRPV1 [4], the “Effect on CAPS-induced cellular Co2+ accumulation” value is recorded as “blocked”.
As to `[Zn+2]` [Zn^2+], the Ionic radius in series [1] is on record as 74 picometres. Also, the “Effect … (in words)” value on rat TRPV1 (TRPV1/HaCaT cells) is on record as “only partial inhibitor”. The “Decrease of the maximal ion influx achieved” value on rat TRPV1 (TRPV1/HaCaT cells, CAPS-induced 45Ca2+ uptake) is recorded as 30%. In addition, the “Stability constant” value in series [2] is given as 5.00 ± 0.08.
On to `COC(=O)C1=C(C)NC(C)=C(C(=O)OCC(C)C)C1c1ccccc1[N+](=O)[O-]` (stereo not shown) [nisoldipine], for which the “Effect on CAPS-induced TRPV1-mediated 45Ca2+ accumulation” value at TRPV1/3T3 cells was “did not decrease”.
